Values after ≈ are worked out from the molar mass of the structure shown.

One test has as its system HeLa. Kind of test: Antiproliferative activity against human HeLa cells after 96 hrs. The class given is functional, cell-based. An outline of the steps:
(§1)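 Cells in growth medium grown with variable compound concentrations at 37 °C in humidified CO2-controlled atmosphere; incubation 48 h for L1210 and FM3A, 72 h for CEM, 96 h for HeLa. Cell number counted by Coulter counter; IC50 = concentration inhibiting proliferation by 50%.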

The next test deals with CCRF-CEM. The test can be described thus: Antiproliferative activity against human CEM cells after 72 hrs. It counts as cell-based. An outline of the steps: as §1
Another test deals with L1210. Kind of test: Antiproliferative activity against mouse L1210 cells after 48 hrs. It counts as functional, cell-based. The following applies: L1210, 48 h. The procedure, abridged:
as §1

A further test has as its system FM3A. Kind of test: Antiproliferative activity against mouse FM3A cells after 48 hrs. The class given is functional, cell-based. The procedure, abridged:
as §1

One may read the IC50 as the concentration needed to halve the response being measured. Higher therefore signals weaker potency in that assay. On to `CNC(=O)NC[C@H]1O[C@@H](n2cnc3c(NC(=O)Nc4cccc(I)c4)ncnc32)[C@H](O[Si](C)(C)C(C)(C)C)[C@@H]1O[Si](C)(C)C(C)(C)C`, for which the IC50 came out at 21 µg/mL (≈ 26.4 µM) in the test on HeLa, 182 µg/mL (≈ 228 µM) in the test on CCRF-CEM and 38 µg/mL (≈ 47.7 µM) in the test on L1210.
For `CNC(=O)NC[C@H]1O[C@@H](n2cnc3c(NC(=O)Nc4ccc(Cl)cc4)ncnc32)[C@H](O[Si](C)(C)C(C)(C)C)[C@@H]1O[Si](C)(C)C(C)(C)C`, the 50% inhibitory concentration (IC50) with HeLa was found to be 3.4 µg/mL (≈ 4.82 µM); in the test on FM3A, 33 µg/mL (≈ 46.8 µM); in the test with CCRF-CEM, 14 µg/mL (≈ 19.8 µM); in the test on L1210, 5.6 µg/mL (≈ 7.94 µM).
On the same counts, the results for `CNC(=O)OC[C@H]1O[C@@H](n2cnc3c(NC(=O)Nc4ccc(I)cc4)ncnc32)[C@H](O[Si](C)(C)C(C)(C)C)[C@@H]1O[Si](C)(C)C(C)(C)C` are 143 µg/mL (≈ 179 µM), greater than 200 µg/mL, no less than 200 µg/mL and greater than 200 µg/mL.
`CNC(=O)OC[C@H]1O[C@@H](n2cnc3c(NC(=O)NCc4ccccc4)ncnc32)[C@H](O[Si](C)(C)C(C)(C)C)[C@@H]1O[Si](C)(C)C(C)(C)C`: the half-inhibitory concentration (IC50) in the test on HeLa was 23 µg/mL (≈ 33.5 µM); with FM3A, greater than 200 µg/mL; with CCRF-CEM, greater than 200 µg/mL; in the test on L1210, 101 µg/mL (≈ 147 µM).
For `CCCCCCNC(=O)Nc1ncnc2c1ncn2[C@@H]1O[C@H](COC(=O)NC)[C@@H](O[Si](C)(C)C(C)(C)C)[C@H]1O[Si](C)(C)C(C)(C)C`, the IC50 in the test on HeLa is 88 µg/mL (≈ 129 µM); with FM3A, greater than 200 µg/mL; in the test with CCRF-CEM, 175 µg/mL (≈ 257 µM); in the test on L1210 it was greater than 200 µg/mL.
Take `CNC(=O)NC[C@H]1O[C@@H](n2cnc3c(NC(=O)NC4CCCCC4)ncnc32)[C@H](O[Si](C)(C)C(C)(C)C)[C@@H]1O[Si](C)(C)C(C)(C)C`: the concentration for half-maximal inhibition (IC50) in the test on HeLa came to 11 µg/mL (≈ 16.2 µM); with FM3A, 8.4 µg/mL (≈ 12.4 µM); in the test on CCRF-CEM, 5.2 µg/mL (≈ 7.68 µM); with L1210 it was 20 µg/mL (≈ 29.5 µM).
With `CNC(=O)NC[C@H]1O[C@@H](n2cnc3c(NC(=O)NCc4ccccc4)ncnc32)[C@H](O[Si](C)(C)C(C)(C)C)[C@@H]1O[Si](C)(C)C(C)(C)C`, the 50% inhibitory concentration (IC50) came to 3.8 µg/mL (≈ 5.55 µM) in the test on HeLa, 9.2 µg/mL (≈ 13.4 µM) in the test on FM3A, 8.3 µg/mL (≈ 12.1 µM) in the test with CCRF-CEM and 4.6 µg/mL (≈ 6.72 µM) in the test with L1210.
For `CNC(=O)NC[C@H]1O[C@@H](n2cnc3c(NC(=O)Nc4ccc(OC)cc4)ncnc32)[C@H](O[Si](C)(C)C(C)(C)C)[C@@H]1O[Si](C)(C)C(C)(C)C`, the half-inhibitory concentration (IC50) is 2.6 µg/mL (≈ 3.71 µM) in the test on HeLa, 5.8 µg/mL (≈ 8.27 µM) in the test with FM3A, 5.2 µg/mL (≈ 7.42 µM) with CCRF-CEM and 3.8 µg/mL (≈ 5.42 µM) with L1210.
Regarding `CNC(=O)NC[C@H]1O[C@@H](n2cnc3c(NC(=O)Nc4ccc(I)cc4)ncnc32)[C@H](O[Si](C)(C)C(C)(C)C)[C@@H]1O[Si](C)(C)C(C)(C)C`, the concentration for half-maximal inhibition (IC50) in the test on HeLa was found to be 18 µg/mL (≈ 22.6 µM); in the test with CCRF-CEM it was 68 µg/mL (≈ 85.3 µM); in the test with L1210, 43 µg/mL (≈ 54 µM).
As for `CNC(=O)OC[C@H]1O[C@@H](n2cnc3c(NC(=O)Nc4ccc(Cl)cc4)ncnc32)[C@H](O[Si](C)(C)C(C)(C)C)[C@@H]1O[Si](C)(C)C(C)(C)C`, the half-maximal inhibitory concentration (IC50) in the test on HeLa, in the test with FM3A, in the test with CCRF-CEM and in the test on L1210 was greater than 200 µg/mL throughout.
Consider `CCCNC(=O)Nc1ncnc2c1ncn2[C@@H]1O[C@H](COC(=O)NC)[C@@H](O[Si](C)(C)C(C)(C)C)[C@H]1O[Si](C)(C)C(C)(C)C`, for which the IC50 is 55 µg/mL (≈ 86.2 µM) with HeLa, 23 µg/mL (≈ 36.1 µM) with FM3A, 59 µg/mL (≈ 92.5 µM) in the test on CCRF-CEM and 18 µg/mL (≈ 28.2 µM) with L1210.
On the same counts, the results for `CNC(=O)OC[C@H]1O[C@@H](n2cnc3c(NC(=O)Nc4ccc(OC)cc4)ncnc32)[C@H](O[Si](C)(C)C(C)(C)C)[C@@H]1O[Si](C)(C)C(C)(C)C` are no less than 200 µg/mL, greater than 200 µg/mL, greater than 200 µg/mL and greater than 200 µg/mL.
Turning to `CCCCCCNC(=O)Nc1ncnc2c1ncn2[C@@H]1O[C@H](CNC(=O)NC)[C@@H](O[Si](C)(C)C(C)(C)C)[C@H]1O[Si](C)(C)C(C)(C)C`, the IC50 with HeLa stood at 74 µg/mL (≈ 109 µM); with CCRF-CEM, 68 µg/mL (≈ 100 µM); in the test on L1210, 74 µg/mL (≈ 109 µM).

These data come from ChEMBL document CHEMBL1933013, “Synthesis, SAR, and preliminary mechanistic evaluation of novel antiproliferative N⁶,5'-bis-ureido- and 5'-carbamoyl-N⁶-ureidoadenosine derivatives” (Bioorg Med Chem, 2012).
